beta cell repl = MIN6 beta-cell proliferation induction; 330,000 tested, 0.29% active; AID 2380; MIN6 cells proliferation, ATPlite luminescence, 48 h; cells starved in 0.2% serum; 100% = growth in 10% serum; proliferation, % at 10 µM;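 active = compounds whose signal lies at least 3.5 SD above the mean of all wells on their plate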;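 also: 0% = DMSO-treated cells in low-serum medium and 100% = 10% serum control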
HKDC1 inhibitor = inhibitors of human hexokinase HKDC1; inhibition, % at 20 µM; 340,000 tested, 0.16% active; recombinant HKDC1, G6PDH/diaphorase resazurin coupled fluorescence; AID 493160; Q2TB90;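 active = inhibition above about 35% when tested at 20 µM, limit read from the data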;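 also: plate controls were DMSO wells with enzyme for no effect and DMSO wells lacking enzyme for full effect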
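Material – in-house recombinant HK5 (HKDC1) enzyme · Quantity – HKDC1 at 5 µg/mL · Buffer or medium – pH 8.0 Tris buffer with 10 mM MgCl2 · Reagent – glucose with 1 mM ATP · Dosing – single 20 µM dose · Times – reaction time 90 min, room temperature, protected from light · Technique – resorufin fluorescence at 613 nm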
ATG4B inh = inhibitors of human ATG4B cysteine protease | Q9Y4P1 | ATG4B cleavage of LC3-PLA2, NBD-HPC fluorescence, 1 h | inhibition, % at 8.33 µM | 340,000 tested, 0.51% active; in the data active = inhibition above about 40%
IMP-1 inhibitor = blocks Pseudomonas aeruginosa IMP-1 metallo-beta-lactamase; purified IMP-1, nitrocefin hydrolysis, epi-absorbance fluorescence; inhibition, % at 5.6 µM; 290,000 tested, 0.45% active; AID 1556;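 active = inhibition above the mean plus 3 SD of all compounds in the same screening run, cut at about 4.5% in these data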;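 also: 0% = IMP-1 with DMSO and 100% = DMSO wells lacking enzyme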
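assay system = purified recombinant IMP-1 metallo-beta-lactamase enzyme | schedule = 15 min preincubation plus 25 min reaction at 25 °C | signal = Epi-absorbance fluorescence, 480 nm excitation, 530 nm emission | read-out basis = percent inhibition from optical density relative to buffer-blank wells | controls = IMP-1 with DMSO as 0%, enzyme-free DMSO as 100%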
VIM-2 inh = blocks Pseudomonas aeruginosa VIM-2 metallo-beta-lactamase. purified VIM-2, nitrocefin hydrolysis, epi-absorbance fluorescence. inhibition, % at 5.6 µM. 290,000 tested, 0.89% active;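 active = inhibition above the mean of all tested compounds plus 3 SD, cutoff set per screening run, cut at about 7.5% in these data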;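 also: red hydrolysis product quenches plate fluorescence so inhibitors raise well fluorescence; 0% = enzyme with DMSO and 100% = DMSO without enzyme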
PvdQ acylase = blocks Pseudomonas aeruginosa PvdQ acylase activity; 340,000 tested, 0.063% active; inhibition, % at 10 µM; purified PvdQ acylase, fluorescence plate reader; in the data active = inhibition above about 30%, passing the limit was not always enough;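 also: 0% = vehicle neutral wells and 100% = reference inhibitor wells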
ATG4B conf = confirmation of human ATG4B inhibitors | shares compounds with ATG4B inh | ATG4B protease fluorescent substrate cleavage assay | inhibition, % at 8.33 µM | 320 tested, 92% active | AID 504757; in the data active = inhibition above about 39%
PLA2 ctr = PLA2 (human) inhibition in ATG4B counter-screen; inhibition, % at 8.33 µM; AID 588402; shares compounds with ATG4B inh; purified PLA2, NBD-C6-HPC fluorescence, 45 min; 1,600 tested, 66% active; in the data active = inhibition above about 50%
Target sequence (P04054 whole entry, looked up): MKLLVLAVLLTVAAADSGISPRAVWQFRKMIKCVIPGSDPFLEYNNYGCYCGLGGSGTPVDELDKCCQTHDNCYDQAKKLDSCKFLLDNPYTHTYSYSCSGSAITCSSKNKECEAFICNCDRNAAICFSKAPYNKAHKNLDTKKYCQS
The depositor's hits bear a star; . = no result shown. Sampled rows, rich in hits. Any-hit rate of the full collection: about 2%.

SMILES	beta cell repl	HKDC1 inhibitor	ATG4B inh	IMP-1 inhibitor	VIM-2 inh	PvdQ acylase	PLA2 ctr	others
Cc1ccc2c(c1)c1c(n2C)C(C(N)=O)CCC1 (stereo not drawn)	-2	9	62*	-3	-5	-8	69*
CC(C)c1ccc(NC2CCCN(C(=O)c3cccs3)C2)cc1 (stereo not drawn)	-2	2	76*	-4	-1	-6	73*
CN(c1ccccc1)c1ccc(/C=C(\CCC(=O)O)c2nc3ccccc3s2)cc1[N+](=O)[O-]	-3	20	46*	-3	1	4	41	ATG4B conf=70*
Cc1ccccc1CN(c1ccc(C(=O)N/N=C/c2ccc(OCC(N)=O)cc2)cc1)S(C)(=O)=O	-1	0	46*	0	-1	8	47
S=C(NCc1ccccc1)Nc1cccc(Cl)c1	-4	-6	50*	-2	-1	-5	43	ATG4B conf=59*
COc1ccc(N2CCN(C(=O)CSc3nnc4c(C)cc5cc(C)ccc5n34)CC2)cc1	-2	21	-12	-1	0	-5	.
CCOc1ccccc1NC(=S)NCC1CCCO1 (stereo not drawn)	0	-11	-10	-3	-4	-3	.
O=C(COC(=O)Cc1ccsc1)Nc1cccc(F)c1	-1	-4	-3	.	.	-8	.
CCCCCCNC(=O)CC(c1ccccc1)c1cc(Br)ccc1O (stereo not drawn)	-5	2	41*	-3	0	-3	56*
COc1ccccc1CNS(=O)(=O)c1ccc(-n2cccn2)cc1	3	-7	-4	-4	-2	-6	.
Cc1ccc(S(=O)(=O)C2C(=O)N(C)C3(C)CC2c2ccccc2O3)cc1C (stereo not drawn)	-3	-13	79*	-2	-2	-11	85*
COC(=O)/C=C1\SC(=Nc2ccc(Cl)c(Cl)c2)NC1=O	-3	6	79*	-3	-4	-12	28	ATG4B conf=79*
O=C1c2ccccc2C(=O)N1CSc1nnc2c3ccccc3n(CCc3ccccc3)c2n1	1	-2	-6	3	-1	-15	.
COc1cc(C)c(CN2CCN(CC(=O)Nc3ccccc3C(=O)NC3CC3)CC2)cc1OC	1	-12	-20	.	.	-1	.
CCCOc1cccc(C(=O)N/N=C/c2coc3ccccc3c2=O)c1	-2	9	43*	4	-6	2	74*
O=C(NCCc1ccccc1)c1ccc(NS(=O)(=O)c2ccc3[nH]c(=O)[nH]c3c2)cc1	-3	0	5	.	.	1	.
Nc1ccc(CN2CCOCC2)cc1	1	-1	-1	-3	-2	-6	.
COc1ccc(C(C)=O)cc1CSc1nc2ccccc2c(=O)n1-c1cccc(C)c1	0	-7	79*	-2	-2	-7	33	ATG4B conf=50*
COc1ccc(C(=O)Nc2cc(C(=O)c3ccccc3)c(C)oc2=O)cc1	0	11	44*	-2	-1	-3	38	ATG4B conf=69*
CCSc1nc2ccccc2n1Cc1nc(N)nc(N(C)C)n1	-2	-12	-4	-4	-2	8	.
O=C(COC(=O)CNC(=O)c1cc(Cl)cc([N+](=O)[O-])c1)NC(=O)NCc1ccco1	-1	-7	1	.	.	3	.
N#Cc1c(NC(=S)NC(=O)C2CCCC2)sc2c1CCCCC2	0	8	74*	-2	-2	-5	-11
Cc1cc(C=C2C(=O)c3ccccc3C2=O)c(C)n1-c1ccccc1	-5	-8	45*	-1	-1	-13	-6	ATG4B conf=67*
N#Cc1ccc(OCc2nnc(SCC(=O)c3ccccc3)n2-c2ccccc2)cc1	-5	-4	46*	-4	-1	12	57*
CSc1ncccc1C(=O)Nc1nc2ccc(Oc3ccccc3)cc2s1	-6	-2	-10	-3	-2	-16	.

Bioassay records (PubChem BioAssay)
